Measured values: PubChem BioAssay
Records with an inconclusive call do not appear.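 The calls were made as follows, unless noted: active = inhibition over a set limit, the all-compound mean plus 3 SD, in both replicate runs; inconclusive = over that limit in just one replicate run; inactive = at or under that limit in both runs.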

Experiments:
[1] = OD615 S. cerevisiae growth inhibition, permissive medium, pilot counter-assay, permissive growth control for S. cerevisiae lifespan shortening project (AID 705;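 active = growth inhibition above 25% in both replicates, a cutoff set 3 SD above the mean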); details: OD615, 24 h, at 10 µM, stronger effect = higher value
Method in brief: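 System: Engineered DeaD yeast | Buffer or medium: SC raffinose/galactose permissive medium | Doses: 10 µM single dose, 0.25% DMSO | Times: 24 h exposure, 30 °C | Measured by: OD615 turbidity read | Read-out: Yeast growth inhibition indicated by reduced 24 h OD615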

[2] = Restrictive medium S. cerevisiae growth inhibition, OD615, pilot screen of yeast lifespan reduction project, restrictive growth control (AID 706;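 active = growth inhibition above a set limit, 3 SD over mean compound inhibition, in both replicates, cut at about 43% in these data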;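 also: modified DeaD lifespan yeast strain shifted to restrictive glucose medium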); details: OD615, 48 h, at 10 µM, stronger effect = higher value
Method in brief: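 Assay system: engineered S. cerevisiae DeaD strain; Buffer or medium: CSMM-D glucose medium; Dosing: 10 µM compound, 0.25% DMSO; Times: cell pre-growth 4 h, compound exposure 48 h, 30 °C; Detection: absorbance (optical density) measured at 615 nm.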

[3] = viability gain of MRP-1-high H69AR cells under doxorubicin, pilot screen, MRP-1 activator project, CellTiter-Glo, duplicate (AID 807;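 active = viability increase at or above a cutoff of the median across tested compounds plus 3 SD, cut at about 8.5% in these data, passing the limit was not always enough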;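 also: compound pretreatment 18-22 h then 72 h combined with doxorubicin; 0% = doxorubicin alone and 100% = vehicle without doxorubicin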); details: H69AR viability with doxorubicin, CellTiter-Glo luminescence; at 10 µM; stronger effect = higher value
[4] = growth suppression of beta-catenin knockout HCT116, pilot screen, human colon tumor cells (AID 823;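 active = cell viability at or below a set limit in both duplicate runs, the limit being the all-compound median minus 4 SD, cut at about 23% in these data, passing the limit was not always enough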;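 also: 0% = wells killed by 20 µM Hyamine and 100% = untreated DMSO cell wells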); details: CellTiter-Glo, 60 h, at 10 µM, stronger effect = lower value
[5] = inhibitors of the yeast RAM network, pilot screen, dse1pr::URA3 reporter, 5-FOA selection (AID 869);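 also: 0% = DMSO wells with no growth and 100% = 10 µM 1-NA-PP1 with full growth; RAM network block rescues cells from 5-FOA so hits raise OD615 growth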; details: S. cerevisiae dse1pr::URA3 5-FOA growth, OD615, 2 d; at 10 µM; stronger effect = higher value; strain carries analog-sensitive mutant Cbk1 kinase
[6] = RAM signaling pathway blockade in yeast – S. cerevisiae, Pdr1DBD-CYC8 efflux-inhibited sensitized strain, primary screen (AID 1298;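 active = RAM network inhibition above 8.4% in each of two replicates, 3 SD over the compound average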;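 also: 0% = DMSO untreated cells without growth and 100% = 10 µM 1-NA-PP1 full growth; higher means more yeast growth rescued from 5-FOA killing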); details: S. cerevisiae cbk1-as DSE1-URA3 strain, 5-FOA growth OD615, 2 d; at 50 µM; stronger effect = higher value

COc1ccc(-c2cc3ccccc3n2CC(O)CN2CCOCC2)cc1 (stereo not given)
inactive: growth inhibition [1] -4.27% | growth inhibition [2] -5.21% | viability increase [3] -6.02% | viability [4] 89.7% | inhibition [5] 0.59% | RAM network inhibition [6] 2.87%

CCO/C=N/c1c(C#N)c(CC#N)nn1-c1ccccc1
inactive: growth inhibition [1] -13.5% | growth inhibition [2] 2.31% | viability increase [3] -1.36% | viability [4] 94.6% | inhibition [5] 2.31% | RAM network inhibition [6] 1.41%

Cc1cccc(C)c1NC(=O)CSc1nnc([C@@H]2CCCN2C(=O)OC(C)(C)C)o1
inactive: growth inhibition [1] -11.8% | growth inhibition [2] -6.59% | viability increase [3] -1.42% | viability [4] 96.3% | inhibition [5] 2.23% | RAM network inhibition [6] 8.94%

CCOC(=O)c1nc(-c2ccc3c(c2)OCO3)[nH]c1C
inactive: growth inhibition [1] -0.36% | growth inhibition [2] -0.67% | viability increase [3] -6.6% | viability [4] 29.7% | inhibition [5] 3.15% | RAM network inhibition [6] 1.76%

CCN(CC)C(=O)c1cn(CC)c(=O)c2cc(OC)c(OC)cc12
inactive: growth inhibition [1] -18.9% | growth inhibition [2] 2.04% | viability increase [3] -3.37% | viability [4] 103% | inhibition [5] 0.93% | RAM network inhibition [6] 2.76%

COC(=O)CCC(=O)Oc1ccc(OC(=O)CCC(=O)OC)cc1
inactive: growth inhibition [1] 7.12% | growth inhibition [2] 2.51% | viability increase [3] -4.94% | viability [4] 72.9% | inhibition [5] 1.48% | RAM network inhibition [6] 0.94%

O=c1[nH]c2ccc(S(=O)(=O)N3CCN(c4ccccc4F)CC3)cc2s1
inactive: growth inhibition [1] -19.3% | growth inhibition [2] -7.76% | viability increase [3] -4.17% | viability [4] 93.3% | inhibition [5] 0.75% | RAM network inhibition [6] 4.21%

CSc1nnc(C2CCCN2)n1C (stereo not given)
inactive: growth inhibition [1] -16.9% | growth inhibition [2] -7.04% | viability increase [3] -0.51% | viability [4] 90.9% | inhibition [5] 2.88% | RAM network inhibition [6] -0.16%

O=C(OCC(=O)N1CCN(C(=O)c2ccco2)CC1)C1=COCCO1
inactive: growth inhibition [1] -9.26% | growth inhibition [2] -5.99% | viability increase [3] -3.83% | viability [4] 105% | inhibition [5] 2.21% | RAM network inhibition [6] 3.69%

COc1cc(C2C(C(=O)c3ccco3)=C(O)C(=O)N2CCc2ccccc2)ccc1O (stereo not given)
inactive: growth inhibition [1] -1.96% | growth inhibition [2] -3.74% | viability increase [3] -3.47% | viability [4] 95.8% | inhibition [5] 0.735% | RAM network inhibition [6] -0.31%

CC12COC3(C(=O)Nc4cccnc4)CC1CCC32C (stereo not given)
inactive: growth inhibition [1] -5.62% | growth inhibition [2] 1.04% | viability increase [3] -2.08% | viability [4] 109% | inhibition [5] 1.51% | RAM network inhibition [6] 2.55%

CC1(C)Cc2c(c(=S)nc(-c3ccccc3)n2CCOCCO)CO1
inactive: growth inhibition [1] -16.5% | growth inhibition [2] 19.6% | viability increase [3] -2.12% | viability [4] 98.2% | inhibition [5] 0.775% | RAM network inhibition [6] 4.58%

Cc1ccc(N=C2SCCCN2C(=O)c2ccco2)cc1Cl
inactive: growth inhibition [1] -10.1% | growth inhibition [2] 4.65% | viability increase [3] -5.58% | viability [4] 87.6% | inhibition [5] 0.575% | RAM network inhibition [6] 0.78%

COc1ccc(N2CCN(CCNC(=O)c3ccc(NC(=O)C4CCCO4)cc3)CC2)cc1 (stereo not given)
inactive: growth inhibition [1] -14% | growth inhibition [2] -9.71% | viability increase [3] -1.61% | viability [4] 99.8% | inhibition [5] 1.68% | RAM network inhibition [6] 7.42%

Nn1c(SCC(=O)NC2CCCCC2)nnc1-c1ccccc1
inactive: growth inhibition [1] -25.7% | growth inhibition [2] 8.66% | viability increase [3] -1.37% | viability [4] 98.8% | inhibition [5] 2.28% | RAM network inhibition [6] 4.63%

OCCN1CCN(c2ncnc3c2sc2nc(N4CCOCC4)c4c(c23)CCC4)CC1
inactive: growth inhibition [1] -16.4% | growth inhibition [2] -3.42% | viability increase [3] -7.68% | viability [4] 55.3% | inhibition [5] 1.13% | RAM network inhibition [6] 2.39%

O=c1[nH]n(-c2ncnc3c2cnn3-c2ccccc2)c(=O)c2ccccc12
inactive: growth inhibition [1] -3.32% | growth inhibition [2] 13.1% | viability increase [3] -2.9% | viability [4] 101% | inhibition [5] 1.52% | RAM network inhibition [6] 2.07%

COc1ccc(Nc2ncnc3c2cnn3Cc2ccccc2)cc1
inactive: growth inhibition [1] -28.7% | growth inhibition [2] 3.04% | viability increase [3] 1.14% | viability [4] 88.9% | inhibition [5] 1% | RAM network inhibition [6] 3.74%

Cc1ccnc(Sc2nc3c(c(=O)[nH]c(=O)n3C)n2CCCc2ccccc2)n1
inactive: growth inhibition [1] -17.7% | growth inhibition [2] 2.31% | viability increase [3] -2.18% | viability [4] 91.8% | inhibition [5] 1.6% | RAM network inhibition [6] 1.4%

CC(NC(=O)C(C)(C)C)c1nc2ccccc2n1C (stereo not given)
inactive: growth inhibition [1] 5.72% | growth inhibition [2] 5.71% | viability increase [3] -3.14% | viability [4] 95.1% | inhibition [5] 0.63% | RAM network inhibition [6] 3.17%

CCCCn1c(C(C)NC(=O)c2cccs2)nc2ccccc21 (stereo not given)
inactive: growth inhibition [1] -10.5% | growth inhibition [2] -2.79% | viability increase [3] -3.37% | viability [4] 89% | inhibition [5] 1.42% | RAM network inhibition [6] 3.28%

COCCNC(=O)c1cn(C)c(=O)c2cc(OC)c(OC)cc12
inactive: growth inhibition [1] -20.6% | growth inhibition [2] -7.83% | viability increase [3] -1.73% | viability [4] 95.5% | inhibition [5] 1.6% | RAM network inhibition [6] 7.53%

CN1CCCCc2c1[nH]c1ccccc1c2=O
inactive: growth inhibition [1] 8.28% | growth inhibition [2] 2.2% | viability increase [3] -3.35% | viability [4] 95.8% | inhibition [5] 0.42% | RAM network inhibition [6] -1.45%

N#Cc1c2n(cnc1=O)CCCCC2
inactive: growth inhibition [1] -15.7% | growth inhibition [2] 3.32% | viability increase [3] -1.5% | viability [4] 100% | inhibition [5] 0.835% | RAM network inhibition [6] 3.53%

CCC(=O)c1cc(F)c(N2CCN(S(=O)(=O)c3ccccc3)CC2)cc1C
inactive: growth inhibition [1] -21.4% | growth inhibition [2] 0.885% | viability increase [3] 0.77% | viability [4] 59.2% | inhibition [5] 0.65% | RAM network inhibition [6] 1.67%

COc1ccc(C(=O)Nc2ccccc2-c2nnn(CC(=O)NCc3ccco3)n2)cc1
inactive: growth inhibition [1] -1.97% | growth inhibition [2] 10% | viability increase [3] -2.04% | viability [4] 78% | inhibition [5] 4.12% | RAM network inhibition [6] 7.41%

C=CCn1c(=O)[nH]c2cc(C(=O)N3CCN(c4cccc(Cl)c4)CC3)ccc2c1=O
inactive: growth inhibition [1] -16.5% | growth inhibition [2] -12.3% | viability increase [3] -6.95% | viability [4] 79.3% | inhibition [5] 3.33% | RAM network inhibition [6] 3.07%

Cn1cc(S(=O)(=O)CC(=O)Nc2ccc3c(c2)OCCO3)c2ccccc21
inactive: growth inhibition [1] -14.9% | growth inhibition [2] -1.21% | viability increase [3] -1.77% | viability [4] 106% | inhibition [5] 3.01% | RAM network inhibition [6] 3.07%

CCOc1ccc(-n2c(SCC(=O)Nc3ccc4c(c3)OCCO4)nc3c(c2=O)SCC3)cc1
inactive: growth inhibition [1] -12.9% | growth inhibition [2] -5.05% | viability increase [3] -2.09% | viability [4] 84.1% | inhibition [5] 3.17% | RAM network inhibition [6] 9.35%

CCC1CCCCN1C(=O)CSc1nc2c([nH]c3ccccc32)c(=O)n1C (stereo not given)
inactive: growth inhibition [1] -5.5% | growth inhibition [2] -4.4% | viability increase [3] -8.15% | viability [4] 55.7% | inhibition [5] 1.36% | RAM network inhibition [6] 3.27%

CCOC(=O)N1CCC(NC(=O)C(Cc2ccccc2)NC(=O)C2CCCCC2)CC1 (stereo not given)
inactive: growth inhibition [1] -1.7% | growth inhibition [2] 3.73% | viability increase [3] -2.92% | viability [4] 100% | inhibition [5] 0.04% | RAM network inhibition [6] 6.59%

Cc1ccc(C(=O)N2CCN(C)CC2)cc1S(=O)(=O)N1CCCCC1
inactive: growth inhibition [1] 0.05% | growth inhibition [2] -11.5% | viability increase [3] -2.65% | viability [4] 90.1% | inhibition [5] 1.31% | RAM network inhibition [6] 0.57%

CCCn1cc(S(=O)(=O)CC(=O)N2CCc3ccccc32)c2ccccc21
inactive: growth inhibition [1] -14.9% | growth inhibition [2] -8.48% | viability increase [3] -5.64% | viability [4] 96.9% | inhibition [5] 4.21% | RAM network inhibition [6] 5.15%

c1cncc(CNc2c3c(nc4nnnn24)CCCC3)c1
inactive: growth inhibition [1] -7.77% | growth inhibition [2] -8.93% | viability increase [3] -2.59% | viability [4] 90% | inhibition [5] 0.45% | RAM network inhibition [6] -0.36%

CC1(C)OC(=O)C(=C2CCCN2)C(=O)O1
inactive: growth inhibition [1] 0.65% | growth inhibition [2] -5.36% | viability increase [3] -1.34% | viability [4] 105% | inhibition [5] 0.815% | RAM network inhibition [6] 6.12%

COc1ccccc1NC1=NCC(=O)N1Cc1ccccc1
inactive: growth inhibition [1] -30.4% | growth inhibition [2] -3.24% | viability increase [3] -0.5% | viability [4] 93.9% | inhibition [5] 3.58% | RAM network inhibition [6] 4.78%

Cc1ccc(CNC(=O)CCS(=O)(=O)c2cccc3nonc23)cc1
inactive: growth inhibition [1] 8.16% | growth inhibition [2] -4.57% | viability increase [3] -0.35% | viability [4] 98.8% | inhibition [5] 1.71% | RAM network inhibition [6] 5.43%

CCOc1ccc(-n2c(SCC(N)=O)nc3c(c2=O)SCC3)cc1
inactive: growth inhibition [1] -1.29% | growth inhibition [2] 8.27% | viability increase [3] -0.72% | viability [4] 98.2% | inhibition [5] 2.31% | RAM network inhibition [6] 7.32%

Cc1cccc(N2CCN(c3nc4ccccc4n4cnnc34)CC2)c1C
inactive: growth inhibition [1] -11.7% | growth inhibition [2] -6.28% | viability increase [3] -4.42% | viability [4] 49.3% | inhibition [5] 1.89% | RAM network inhibition [6] -0.66%

Cc1nc2c3c4c(sc3n3c(SCC(=O)NCc5ccco5)nnc3n2n1)COC(C)(C)C4
inactive: growth inhibition [1] -15.2% | growth inhibition [2] 3.31% | viability increase [3] -6.89% | viability [4] 88.7% | inhibition [5] 1.85% | RAM network inhibition [6] 5.05%
